One assay deals with HCT-116. Kind of assay: Inhibitory activity against human colon tumor cell sensitive to paclitaxel. In kind it is functional, cell-based.
Assay [1] relates to M109. Put plainly: In vivo efficacy against Madison Murine lung carcinoma M109 tumors implanted ip and the drug given ip on days 5 and 8 post implantation. Format: functional, Mus musculus. The method in brief:
(§1)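 M109 tumor was implanted ip and drug given ip on days 5 and 8 after implantation. Read-out was %T/C of the analogue at its maximum tolerated dose, reported against %T/C for paclitaxel at a historically determined efficacious dose, which is not its MTD. %T/C above 125% is counted as active.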

Assay [2] in a line: Inhibition of tubulin polymerization compared paclitaxel. Format: functional. The method in brief:
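Tubulin polymerization was followed by optical density. The value is the compound concentration giving a change of 0.01 OD/h, expressed as a ratio to the paclitaxel concentration giving the same change.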

The test system of assay [3] is M109. Put plainly: In vivo efficacy against Madison Murine lung carcinoma M109 tumors implanted sc and the drug given iv every day x 5 beginning 4 days post implantation. In kind it is functional, Mus musculus. The method in brief:
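Murine M109 tumor was implanted subcutaneously, a site distal to drug administration. Dosing was iv daily ×5 starting 4 days after implant. Activity was expressed as gross log cell kill (LCK) of the analogue at its maximum tolerated dose, alongside LCK for paclitaxel at a historically determined efficacious dose. An LCK of 1 is counted as active.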

Assay [4] can be described thus: Ratio of IC50 values of HCT116 MDR resistant cell line to HCT-116 sensitive cell line. Format: functional. The method in brief:
(§2)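 IC50 was measured in the HCT-116/MDR paclitaxel-resistant human colon tumor line and in parental paclitaxel-sensitive HCT-116 cells. The ratio is resistant IC50 divided by sensitive IC50.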

Assay [5] relates to M109. Kind of assay: In vivo efficacy against Madison Murine lung carcinoma M109 tumors implanted ip and the drug given ip on days 5 and 8 post implantation. Format: functional, Mus musculus. The method in brief: as §1
The species entered for assay [6] is Mus musculus. Put plainly: Gross log cell kill activity at optimal dose of 30 units for q2dx5;26 schedule in mice infected with L2987 (Lung carcinoma) cells. In kind it is functional.
The species entered for assay [7] is Mus musculus. Kind of assay: Number of cures/total at optimal dose of 30 units for q2dx5;26 schedule in mice infected with L2987 (Lung carcinoma) cells; 0/8. Format: functional.
For assay [8], the species on record is Mus musculus. Put plainly: Number of cures/total at optimal dose of 40 units for q2dx5;10 schedule in mice infected with HCT/pk (Colon ca.) cells; 1/8. Format: functional.
The species named for assay [9] is Mus musculus. Put plainly: Gross log cell kill activity at optimal dose of 40 units for q2dx5;10 schedule in mice infected with HCT/pk (Colon ca.) cells. Format: functional.
Assay [10] is filed under the species Mus musculus. Put plainly: %T/C at optimal dose of 30 units for q2dx5;12 schedule in mice infected with HOC79 (ovarian ca.) cells.
Assay [11] is filed under the species Mus musculus. Put plainly: Gross log cell kill activity at optimal dose of 2 units for q2dx5;8 schedule in mice infected with A2780 (ovarian carcinoma) cells. In kind it is functional. The method in brief:
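Staged A2780 tumours in mice. Dosing was intravenous, every other day for 5 doses, starting 8 days after implantation. Optimal dose is the one below the excessively toxic dose. Activity is reported as gross log cell kill.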

The species named for assay [12] is Mus musculus. Put plainly: Number of cures/total at optimal dose of 30 units for q2dx5;12 schedule in mice infected with HOC79 (ovarian ca.) cells; 0/8. Format: functional.
The species named for assay [13] is Mus musculus. Put plainly: Number of cures/total at optimal dose of 2 units for q2dx5;8 schedule in mice infected with A2780 (ovarian carcinoma) cells; 0/8. Format: functional.
A short description of assay [14]: Ratio of IC50 values of HCT116 MDR resistant cell line to HCT-116 sensitive cell line. Format: functional. The method in brief: as §2

As usually defined, the IC50 is the midpoint of a concentration-inhibition curve. A high value points to weaker potency in that assay. In the assay on HCT-116, `COCO[C@H]1C[C@H]2OC[C@@]2(OC(C)=O)C2[C@H](OC(=O)c3ccccc3)[C@]3(O)CC(OC(=O)[C@H](O)[C@@H](NC(=O)OCc4ccccc4)c4ccccc4)C(C)=C([C@@H](OC(C)=O)C(=O)[C@@]21C)C3(C)C` (some centres not stated) came in with an IC50 of 1.4 nM. For the same compound, in the assay with M109 [1], the Efficacy came to 139. The Ratio in [2] worked out at 0.6.

`CCCCOC(=O)N[C@@H](c1ccccc1)[C@@H](O)C(=O)OC1C[C@@]2(O)[C@@H](OC(=O)c3ccccc3)C3[C@](C)(C(=O)[C@H](OC(C)=O)C(=C1C)C2(C)C)[C@@H](OCSC)C[C@H]1OC[C@@]31OC(C)=O` (some centres not stated): 1.2 nM corresponded to half-maximal inhibition in the assay with HCT-116 (IC50). Besides, the Efficacy turned out to be 177 with M109 [1] and 0.2 with M109 [3]. Further, the Ratio in assay [2] is 0.6.

As for `COCO[C@H]1C[C@H]2OC[C@@]2(OC(C)=O)C2[C@H](OC(=O)c3ccccc3)[C@]3(O)CC(OC(=O)[C@H](O)[C@@H](NC(=O)OC(C)(C)C)c4ccco4)C(C)=C([C@@H](OC(C)=O)C(=O)[C@@]21C)C3(C)C` (some centres not stated), the IC50 with HCT-116 came to 1.3 nM. Moreover, the Efficacy with M109 [1] was found to be 118. Also, the figures for the Ratio in assay [4] and in [2] were 5.6 and 0.4, respectively.

In turn, `CSCO[C@H]1C[C@H]2OC[C@@]2(OC(C)=O)C2[C@H](OC(=O)c3ccccc3)[C@]3(O)CC(OC(=O)[C@H](O)[C@@H](NC(=O)OC(C)C)c4ccccc4)C(C)=C([C@@H](OC(C)=O)C(=O)[C@@]21C)C3(C)C` (some centres not stated) registered an IC50 with HCT-116 of 1.7 nM. The figures for the Efficacy in the assay with M109 [1] and in the assay on M109 [3] were 191 and 0.5, respectively. In addition, in assay [2], the Ratio stood at 1.6.

`COCO[C@H]1C[C@H]2OC[C@@]2(OC(C)=O)C2[C@H](OC(=O)c3ccccc3)[C@]3(O)CC(OC(=O)[C@H](O)[C@@H](NC(=O)c4ccccc4)c4ccco4)C(C)=C([C@@H](OC(C)=O)C(=O)[C@@]21C)C3(C)C` (some centres not stated) displayed an IC50 with HCT-116 of 2.1 nM. In the assay with M109 [5], this compound displayed an Efficacy of 115. Also, the Ratio in [2] was determined as 2.3.

For the compound `CCOCO[C@H]1C[C@H]2OC[C@@]2(OC(C)=O)C2[C@H](OC(=O)c3ccccc3)[C@]3(O)CC(OC(=O)[C@H](O)[C@@H](NC(=O)c4ccccc4)c4ccccc4)C(C)=C([C@@H](OC(C)=O)C(=O)[C@@]21C)C3(C)C` (some centres not stated), in the assay with HCT-116, half-maximal inhibition (IC50) was put at 2.2 nM. This compound showed an Efficacy with M109 [1] of 132. The Ratio in [2] is 0.6.

In turn, `CC(=O)O[C@H]1C(=O)[C@@]2(C)C([C@H](OC(=O)c3ccccc3)[C@]3(O)CC(OC(=O)[C@H](O)[C@@H](NC(=O)c4ccccc4)c4ccccc4)C(C)=C1C3(C)C)[C@]1(OC(C)=O)CO[C@@H]1C[C@@H]2OCOCCO` (some centres not stated) registered an IC50 with HCT-116 of 1.1 nM. For the same compound, the figures for the Efficacy in the assay on M109 [1] and with M109 [3] were 238 and 0.9, respectively. Further, the Ratio in [2] was 1.

The compound `CC(=O)O[C@H]1C(=O)[C@@]2(C)C([C@H](OC(=O)c3ccccc3)[C@]3(O)CC(OC(=O)[C@H](O)[C@@H](NC(=O)OC(C)(C)C)c4ccccc4)C(C)=C1C3(C)C)[C@]1(OC(C)=O)CO[C@@H]1C[C@@H]2OCOCCO` (some centres not stated) registered a concentration for half-maximal inhibition (IC50) with HCT-116 of 1.1 nM. In the assay on M109 [1], this compound came in with an Efficacy of 136. Moreover, the Ratio in [4] turned out to be 0.7; in [2], 1.6.

In the case of `COCO[C@H]1C[C@H]2OC[C@@]2(OC(C)=O)C2[C@H](OC(=O)c3ccccc3)[C@]3(O)CC(OC(=O)[C@H](O)[C@@H](NC(=O)c4ccccc4)c4ccccc4)C(C)=C([C@@H](OC(C)=O)C(=O)[C@@]21C)C3(C)C` (some centres not stated), half-maximal inhibition with HCT-116 (IC50) required 1.4 nM. This compound also returned an Efficacy in the assay with M109 [1] of 192. Further, the Ratio in [4] was 10; in assay [2], 0.5.

Compound `COCO[C@H]1C[C@H]2OC[C@@]2(OC(C)=O)C2[C@H](OC(=O)c3ccccc3)[C@]3(O)CC(OC(=O)[C@H](O)[C@@H](NC(=O)OC(C)(C)C)c4ccccc4)C(C)=C([C@@H](OC(C)=O)C(=O)[C@@]21C)C3(C)C` (some centres not stated) registered a half-maximal inhibitory concentration (IC50) in the assay with HCT-116 of 1.1 nM. The compound further returned an Efficacy in the assay with M109 [1] of 118. Moreover, the figures for the Ratio in assay [4] and in assay [2] were 2 and 0.2, respectively.

In the assay with HCT-116, `COCCOCO[C@H]1C[C@H]2OC[C@@]2(OC(C)=O)C2[C@H](OC(=O)c3ccccc3)[C@]3(O)CC(OC(=O)[C@H](O)[C@@H](NC(=O)c4ccccc4)c4ccccc4)C(C)=C([C@@H](OC(C)=O)C(=O)[C@@]21C)C3(C)C` (some centres not stated) came in with a 50% inhibitory concentration (IC50) of 0.9 nM. In the assay with M109 [1], this compound came in with an Efficacy of 132. The Ratio in [2] was found to be 1.1.

With `CC(=O)O[C@H]1C(=O)[C@@]2(C)C([C@H](OC(=O)c3ccccc3)[C@]3(O)CC(OC(=O)[C@H](O)[C@@H](NC(=O)OC(C)(C)C)c4ccco4)C(C)=C1C3(C)C)[C@]1(OC(C)=O)CO[C@@H]1C[C@@H]2OCOCCO` (some centres not stated), the midpoint of inhibition with HCT-116, the IC50, lay at 1.7 nM. Besides, the Ratio was determined as 4.1 in assay [4] and 0.3 in assay [2].

In the case of `CSCO[C@H]1C[C@H]2OC[C@@]2(OC(C)=O)C2[C@H](OC(=O)c3ccccc3)[C@]3(O)CC(OC(=O)[C@H](O)[C@@H](NC(=O)OC(C)(C)C)c4ccco4)C(C)=C([C@@H](OC(C)=O)C(=O)[C@@]21C)C3(C)C` (some centres not stated), it took 1.7 nM to reach half-maximal inhibition in the assay on HCT-116 (IC50). The same compound had an Efficacy in the assay on M109 [1] of 104. The Ratio stood at 1 in assay [4] and 1.6 in [2].

For `CSCO[C@H]1C[C@H]2OC[C@@]2(OC(C)=O)C2[C@H](OC(=O)c3ccccc3)[C@]3(O)CC(OC(=O)[C@H](O)[C@@H](NC(=O)c4ccccc4)c4ccco4)C(C)=C([C@@H](OC(C)=O)C(=O)[C@@]21C)C3(C)C` (some centres not stated), half-maximal inhibition in the assay with HCT-116 (IC50) was put at 0.6 nM. Also, the Efficacy in the assay on M109 [1] worked out at 191; in the assay with M109 [3] it was 1.1. For the same compound, the Ratio in assay [2] was found to be 1.

With `CC(=O)O[C@H]1C(=O)[C@@]2(C)[C@H]([C@H](OC(=O)c3ccccc3)[C@]3(O)C[C@H](OC(=O)[C@H](O)[C@@H](NC(=O)c4ccccc4)c4ccccc4)C(C)=C1C3(C)C)[C@]1(OC(C)=O)CO[C@@H]1C[C@@H]2O` [PACLITAXEL], the LCK in the assay filed under Mus musculus [6] was found to be 1.3; in the assay filed under Mus musculus [9] it was 2.8; in the assay filed under Mus musculus [11] it was 6.1. In addition, the C/T in the assay listed under Mus musculus [7] was found to be 0; in the assay filed under Mus musculus [8], 1; in the assay filed under Mus musculus [12], 0; in the assay listed under Mus musculus [13] it was 0. Also, in the assay filed under Mus musculus [10], the %T/C is 273%. Also, the figures for the Ratio in [4] and in assay [2] were 200 and 1, respectively.

In turn, `CSCO[C@H]1C[C@H]2OC[C@@]2(OC(C)=O)C2[C@H](OC(=O)c3ccccc3)[C@]3(O)CC(OC(=O)[C@H](O)[C@H](C=C(C)C)NC(=O)OC(C)(C)C)C(C)=C([C@@H](OC(C)=O)C(=O)[C@@]21C)C3(C)C` (some centres not stated) yielded an IC50 with HCT-116 of 0.7 nM. In addition, the Efficacy in the assay with M109 [1] is on record as 109. For the same compound, the Ratio is 3.3 in [4] and 1.1 in assay [2].

In the case of `CC(=O)O[C@H]1C(=O)[C@@]2(C)C([C@H](OC(=O)c3ccccc3)[C@]3(O)CC(OC(=O)[C@H](O)[C@@H](NC(=O)OC(C)C)c4ccco4)C(C)=C1C3(C)C)[C@]1(OC(C)=O)CO[C@@H]1C[C@@H]2OCOCCO` (some centres not stated), the IC50 in the assay with HCT-116 came out at 0.9 nM. This compound came in with an Efficacy with M109 [1] of 145. Also, the Ratio in assay [2] was found to be 0.3.

In the assay on HCT-116, `CO[C@H]1C[C@H]2OC[C@@]2(OC(C)=O)C2[C@H](OC(=O)c3ccccc3)[C@]3(O)CC(OC(=O)[C@H](O)[C@@H](NC(=O)OC(C)(C)C)c4ccco4)C(C)=C([C@@H](OC(C)=O)C(=O)[C@@]21C)C3(C)C` (some centres not stated) had an IC50 of 1.3 nM. Moreover, the Efficacy in the assay with M109 [5] stood at 121. Also, the figures for the Ratio in assay [14] and in [2] were 1.7 and 0.4, respectively.
